Bioassay records deposited in PubChem BioAssay by Johns Hopkins Ion Channel Center.
TRPC4 potent: allosterically enhances the mouse TRPC4 cation channel | AID 2227 | B-score at 10 µM | actives 0.42% (n = 310,000) | Q9QUQ5 | HEK293 TRPC4beta/mu-opioid, DAMGO EC20, Fluo-4 Ca2+ flux; active compounds read high;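 active = B-score of calcium response area above 5 SD of library B-scores, with initial fluorescence ratio within 5 SD of library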;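 also: B-score of integrated fluorescence ratio over time as area under calcium response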
TRPC4 inh: inhibitors of mouse TRPC4 channel. B-score at 10 µM. AID 2247. Q9QUQ5. actives 0.39% (n = 300,000). HEK293 TRPC4beta/mu-opioid, DAMGO-evoked Fluo4 calcium flux; active compounds read low;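 active = B-score over 3 SD under the library average, no early fluorescence shift, positive overall ratio signal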
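test system = HEK293 cells with stable TRPC4beta plus mu-opioid receptor expression | detection = Fluo4 Ca2+ flux fluorescence | read-out = integrated fluorescence ratio relative to baseline, converted to per-well B score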
TRPC4 act: activators of mouse TRPC4 channel | HEK293 TRPC4beta/mu-opioid, Fluo4 calcium fluorescence; active compounds read high | B-score at 10 µM | actives 0.49% (n = 310,000) | AID 2237;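 active = B-score above 5 SD of library B-scores, and initial fluorescence ratio not above library mean plus 5 SD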;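 also: positive B-score marks a calcium rise read as TRPC4 activation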
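System: HEK293 cells stably co-expressing mouse TRPC4beta and mu-opioid receptor; Schedule: Fluo4 dye loading 45 min at room temperature, 110 s recording; Detection: Fluo4 fluorescence, kinetic; Evaluation: B-scored integrated calcium fluorescence ratio; Controls: buffer (low) and maximal DAMGO (high).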
TRPC6 activator: mouse TRPC6 channel activation. B-score at 10 µM. AID 2550. HEK293-TRPC6 membrane potential dye fluorescence; active compounds read high. actives 0.13% (n = 310,000). Q61143;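 active = B-score of the integrated fluorescence ratio above library mean plus 3 SD, and starting fluorescence ratio within library mean plus 5 SD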;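 also: higher score means more depolarization so channel activation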
Target sequence (Q61143 whole entry, looked up): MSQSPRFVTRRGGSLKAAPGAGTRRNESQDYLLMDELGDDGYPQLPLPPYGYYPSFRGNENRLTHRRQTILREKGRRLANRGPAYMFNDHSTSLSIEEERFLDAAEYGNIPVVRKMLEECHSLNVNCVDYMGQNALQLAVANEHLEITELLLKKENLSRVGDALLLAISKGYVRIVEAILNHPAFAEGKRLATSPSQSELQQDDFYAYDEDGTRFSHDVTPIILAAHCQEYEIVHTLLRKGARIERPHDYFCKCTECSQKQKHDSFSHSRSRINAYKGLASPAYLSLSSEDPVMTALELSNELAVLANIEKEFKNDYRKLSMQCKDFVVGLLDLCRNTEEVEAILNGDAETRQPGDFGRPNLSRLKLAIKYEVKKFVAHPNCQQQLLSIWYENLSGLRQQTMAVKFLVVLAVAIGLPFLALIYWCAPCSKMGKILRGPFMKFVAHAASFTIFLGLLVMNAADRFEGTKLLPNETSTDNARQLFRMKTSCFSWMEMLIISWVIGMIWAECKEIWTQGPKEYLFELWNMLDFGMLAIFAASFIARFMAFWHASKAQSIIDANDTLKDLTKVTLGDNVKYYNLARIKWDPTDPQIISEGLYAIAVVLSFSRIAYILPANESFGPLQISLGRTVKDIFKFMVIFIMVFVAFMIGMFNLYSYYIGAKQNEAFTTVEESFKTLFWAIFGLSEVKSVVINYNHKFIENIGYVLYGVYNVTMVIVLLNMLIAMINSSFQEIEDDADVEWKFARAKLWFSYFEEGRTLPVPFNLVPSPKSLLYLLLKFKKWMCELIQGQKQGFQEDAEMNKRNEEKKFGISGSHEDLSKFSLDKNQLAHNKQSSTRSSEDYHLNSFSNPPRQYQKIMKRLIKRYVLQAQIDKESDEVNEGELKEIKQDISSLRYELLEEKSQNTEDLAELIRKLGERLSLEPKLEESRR
TRPC6 inh: blocks the mouse TRPC6 cation channel; AID 2553; HEK293-TRPC6, membrane potential dye, ACh-evoked depolarization; active compounds read low; B-score at 10 µM; Q61143; actives 1.1% (n = 310,000);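 active = B-score under library mean minus 3 SD, initial fluorescence not abnormally high, positive integrated signal ratio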;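 also: B-score derived from integrated fluorescence ratio over the kinetic read; more negative B-score means stronger inhibition of depolarization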
TRPC4 sel inh 2: second selectivity test of TRPC6 inhibitors: effect on mouse TRPC4; shares compounds with TRPC6 inh; HEK293 TRPC4/MOR, membrane potential dye fluorescence; channel activated by saturating DAMGO dose; inhibition, % at 10 µM; actives 42% (n = 920);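 active = compounds whose fluorescence signal differed from control wells by over 3 SD, either direction, in both duplicate plates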
TRPC4 spec: tests whether TRPC6 inhibitors also affect mouse TRPC4 | HEK293 TRPC4/mu-opioid, membrane potential fluorescence | actives 61% (n = 920) | shares compounds with TRPC6 inh | activity change, negative = inhibition, % at 10 µM;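 active = rise or fall in signal beyond 3 SD of buffer-only wells in both replicate plates, either sign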;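 also: integrated kinetic ratio of fluorescence range over baseline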
HEK293 MPD ctr 2-1: second check of TRPC6 inhibitor effects in parental HEK293 cells | shares compounds with TRPC6 inh | parental HEK293 membrane potential dye fluorescence; maximal acetylcholine challenge after compound addition | signal change vs control, % at 10 µM | actives 31% (n = 920) | AID 2779;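 active = membrane potential signal moving either way by over 3 SD of the maximum-effect control, in both duplicate plates, meaning non-specific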
HEK293 MPD ctr-1: checks TRPC6 inhibitor effects in parental HEK293 cells; shares compounds with TRPC6 inh; parental HEK293 membrane potential dye fluorescence; membrane potential signal change, % at 10 µM; actives 60% (n = 920);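 active = membrane potential signal shifting up or down by more than 3 SD of buffer-only wells, on both duplicate plates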
HEK293 MPD ctr-2: counter-screen for TRPC6 modulators: effect in parental HEK293 cells; actives 51% (n = 2,400); membrane potential signal change, % at 10 µM; membrane potential dye fluorescence; shares compounds with TRPC6 inh;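 active = membrane potential signal moves up or down beyond 5 SD from buffer-only wells, on both duplicate plates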
HEK293 MPD ctr 2-2: second check of TRPC6 modulator effects in parental HEK293 cells; shares compounds with TRPC6 inh; membrane potential dye fluorescence; after compound, maximal acetylcholine stimulation; inhibition, % at 10 µM; actives 14% (n = 2,400); AID 488926;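 active = membrane potential signal drops by more than 5 SD from the mean control signal, in both duplicate plates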;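 also: plate controls were acetylcholine ECmax control wells for no effect and buffer only wells for full effect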
TRPC4 ctr mod: selectivity of TRPC6 modulators against mouse TRPC4 | shares compounds with TRPC6 inh | HEK293 TRPC4/mu-opioid, membrane potential fluorescence | percent change from control (negative = decrease, positive = increase), % at 10 µM | actives 69% (n = 2,400) | AID 488927;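 active = membrane potential signal moved up or down beyond 5 SD of buffer control wells, in both duplicate plates, actives on both sides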;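 also: plate controls were assay buffer wells for no effect and DAMGO maximal-effect wells for full effect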
TRPC4 ctr inh 2: mouse TRPC4 off-target activity of TRPC6 modulators, second screen; actives 55% (n = 2,400); shares compounds with TRPC6 inh; AID 488928; HEK293 TRPC4/mu-opioid, membrane potential dye fluorescence; stimulated with maximal-effect DAMGO; inhibition, % at 10 µM;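 active = drop in membrane potential signal beyond 5 SD of the control wells in both duplicate plates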;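 also: TRPC4 counter screen for TRPC6 hits run under conditions tuned for TRPC6 not TRPC4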
TRPC6 block conf: mouse TRPC6 inhibitor confirmation | shares compounds with TRPC6 inh | HEK293-TRPC6, membrane potential dye, ACh-evoked depolarization | inhibition, % at 10 µM | actives 43% (n = 3,300);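 active = fluorescence ratio falls more than 5 SD below the full-stimulation control mean, in both duplicate runs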;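 also: integrated fluorescence ratio of peak minus minimum over baseline after agonist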
TRPC6 act conf: mouse TRPC6 activator confirmation; shares compounds with TRPC6 inh; HEK293-TRPC6 membrane potential dye fluorescence, FDSS; activation, % at 10 µM; actives 11% (n = 2,800); AID 488961;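 active = ratio signal rise beyond 5 SD above unstimulated control wells' mean, seen in both duplicate runs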;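 also: plate controls were buffer EC0 wells for no effect and acetylcholine ECmax response for full effect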
Starred values were filed as active, the others as inactive; i = inactive; . = no result given. This is a sample that favours compounds with a hit; in the whole collection about 2.3% have one here.

SMILES | TRPC4 potent | TRPC4 inh | TRPC4 act | TRPC6 activator | TRPC6 inh | HEK293 MPD ctr-2 | HEK293 MPD ctr 2-2 | TRPC4 ctr mod | TRPC4 ctr inh 2 | TRPC6 block conf | TRPC6 act conf | others
CCCn1c(=N)n(CC(=O)c2ccc(Cl)cc2)c2ccccc21 | i | i | i | i | -7.3* | . | . | . | . | i | i | TRPC4 sel inh 2=26%*;TRPC4 spec=35%*;HEK293 MPD ctr 2-1=258%*;HEK293 MPD ctr-1=3.4%*
CCC(=O)n1nc(-c2cccnc2)nc1NCc1ccc(OC)cc1 | i | i | i | i | i | . | . | . | . | . | .
CC1CCN(Cc2ccc(NC(=O)CC3Oc4ccccc4NC3=O)cc2)CC1 (stereo not given) | i | i | i | i | -10* | . | . | . | . | 81%* | i | TRPC4 sel inh 2=i;TRPC4 spec=i;HEK293 MPD ctr 2-1=-8.0%*;HEK293 MPD ctr-1=i
CCCc1nc2c(sc3nc4c(cc32)COC(C)(C)C4)c(=O)o1 | i | i | i | i | i | . | . | . | . | . | .
CCN(CC)C1CCN(C(=O)CCc2nnc(CCCCc3ccccc3)o2)C1 (stereo not given) | i | i | i | i | -5.2* | i | i | i | i | i | i
CCN(CC)CCNC(=O)Cn1nc(Cc2ccncc2)c2ccccc2c1=O | i | i | i | i | -6.2* | i | i | i | i | i | i
Cc1cc(NC2CCCCC2)n2c(n1)nc1ccccc12 | i | i | i | i | -5.5* | i | i | i | i | i | i
O=S(=O)(c1ccc(Br)c2ccccc12)N1CCCC1 | i | i | i | i | i | . | . | . | . | . | .
COc1ccc2c(c1)c1ncn(CCN3CCCCC3)c(=O)c1n2C | i | i | i | i | i | . | . | . | . | . | .
CCOC(=O)C1CCN(C(=O)CN2C(=O)COc3ccc(C(C)(C)C)cc32)CC1 | i | i | i | i | i | . | . | . | . | . | .
COc1ccc(Cl)cc1NC(=O)C1CC(c2ccccc2O)=NO1 (stereo not given) | i | i | i | i | i | . | . | . | . | . | .
Cn1c(SCc2ccccn2)nc2c1c(=O)[nH]c(=O)n2C | i | i | i | i | i | . | . | . | . | . | .
CCOC(=O)c1c(CN2CCN(C)CC2)n(C)c2cc(Br)c(OC)cc12 | i | i | i | i | -5.5* | -113%* | i | -22%* | 72%* | 44%* | i
O=S(=O)(c1ccc(Cl)c(NC(=S)N/N=C/c2ccc(O)cc2)c1)N1CCOCC1 | i | i | i | i | -9.1* | i | i | i | i | i | i
Brc1ccccc1OCCNCc1ccccc1 | i | i | i | i | i | . | . | . | . | . | .
Cc1cc2occ(CC(=O)N(C)CC(=O)Nc3cccc(F)c3)c2cc1C | i | i | i | i | i | . | . | . | . | . | .
CC(C)CCN1CCN(CCCn2cccn2)CC1CCO (stereo not given) | i | i | i | i | i | . | . | . | . | . | .
CN(C)CCOC(=O)C1(c2ccccc2)CCCC1 | i | i | i | i | -9.6* | . | . | . | . | i | . | TRPC4 sel inh 2=i;TRPC4 spec=2.4%*;HEK293 MPD ctr 2-1=19%*;HEK293 MPD ctr-1=5.8%*
Cc1ccc(CNc2ccc3c(c2)ncn3C)cc1 | i | i | i | i | i | . | . | . | . | . | .
Clc1ccccc1OCCCn1ccnc1 | i | i | i | i | i | . | . | . | . | . | .
O=C(NCc1cccnc1)/C(=C/c1ccc(Cl)cc1)NC(=O)c1ccccc1 | i | i | i | i | -5.6* | i | i | i | i | i | i
C=CCn1c(=O)c2ccc(C(=O)NCc3ccccc3)cc2n(Cc2ccc(C)cc2)c1=O | i | i | i | i | i | . | . | . | . | . | .
COCCN(C(=O)COC(=O)c1cc(C)oc1C)c1c(N)n(Cc2ccccc2)c(=O)[nH]c1=O | i | i | i | i | i | . | . | . | . | . | .
C=CCOc1ccc2c(OC)c3ccoc3nc2c1OC | i | i | i | 16* | -11* | i | i | 18%* | i | 52%* | 86%*
Cc1cccc(C)c1NC(=O)CN(C)C(=O)CC1Sc2ccccc2NC1=O (stereo not given) | i | i | i | i | i | . | . | . | . | . | .
CSc1nc(-c2ccc(Cl)cc2Cl)[nH]c(=O)c1C#N | i | i | i | 13* | i | i | i | 12%* | i | i | i
COc1ccc(/C=N/NC(=O)c2cccc(OC(F)(F)C(F)F)c2)cc1O | i | i | i | i | i | . | . | . | . | . | .
COC(=O)CC(c1ccc(OC)c(OC)c1)c1ccc(OC)c(OC)c1 | i | i | i | i | i | . | . | . | . | . | .
Cn1c(-c2ccc3c(c2)OCO3)cnc1NCc1ccccc1 | i | i | i | i | -5.8* | i | i | i | 56%* | 36%* | i
Cc1cc(OCC(=O)NC(C)C)cc(C)c1Br | i | i | i | i | i | . | . | . | . | . | .
